GSK3beta inhib: human GSK3beta kinase inhibitors, primary screen, biochemical, cell-free homogeneous, HTS | Glycogen synthase kinase-3 beta (Homo sapiens), P49841 | GST-GSK3beta kinase, ADP-Glo luminescence, 60 min; hits give low values | activity score (negative = inhibition), % at 10 µM | 300,000 compounds, 0.038% hits | AID 2097, 2009;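 active = more than half of replicate wells score below -50%, meaning over 50% inhibition versus plate controls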;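 note: 0% = median DMSO wells and -100% = median GW8510 positive control wells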
Target sequence (P49841 whole entry, looked up): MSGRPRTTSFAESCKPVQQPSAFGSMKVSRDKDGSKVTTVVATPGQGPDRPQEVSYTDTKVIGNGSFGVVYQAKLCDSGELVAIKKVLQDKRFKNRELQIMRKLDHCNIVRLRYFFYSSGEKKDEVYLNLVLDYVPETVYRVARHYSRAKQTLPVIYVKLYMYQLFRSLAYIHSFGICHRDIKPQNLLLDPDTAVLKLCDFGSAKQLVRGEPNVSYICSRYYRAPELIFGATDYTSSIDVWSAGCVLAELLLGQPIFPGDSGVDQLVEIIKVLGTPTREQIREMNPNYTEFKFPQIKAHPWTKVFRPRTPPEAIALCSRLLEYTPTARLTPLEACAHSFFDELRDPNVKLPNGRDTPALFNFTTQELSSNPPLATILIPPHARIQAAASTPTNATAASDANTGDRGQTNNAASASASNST
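Assay system: GST-tagged human GSK3beta kinase, cell-free; Input: 1.6 ng GSK3beta; Medium: Tris/MgCl2 kinase buffer; Timing: 60 min enzyme reaction, room temperature; Signal: ADP-Glo luminescence quantifying ADP generated by kinase; Evaluation: score relative to plate controls; Benchmarks: DMSO neutral wells and GW8510 at 20 µM as positive.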
STK33 kinase inh: inhibitors of purified STK33 kinase, primary screen, biochemical, ADP-Glo luminescence, homogeneous, cell-free | Serine/threonine-protein kinase 33 (Homo sapiens), Q9BYT3 | MBP phosphorylation | inhibition, % at 10 µM | 320,000 compounds, 0.073% hits;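 active = inhibition at or above 25%, using the most active replicate where run in duplicate; inactive = inhibition below 25%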
CDK5 p35 inh: inhibitors of human CDK5/p35 kinase, primary screen, biochemical, single concentration; Cyclin-dependent kinase 5 (Homo sapiens) + Cyclin-dependent kinase 5 activator 1 (Homo …; Recombinant CDK5/p35, ADP-Glo luminescence, 60 min; inhibition, % at 10 µM; 330,000 compounds, 0.01% hits;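 active = highest replicate inhibition of at least 50% and at least 75% of replicates reaching 50%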;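 note: plate controls were DMSO neutral control for no effect and GW8510 at 10 µM for full effect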
GSK3 alpha inh: blockers of GSK3A enzyme activity – biochemical, luminescence, cell-free homogeneous, HTS, primary screen | 320,000 compounds, 0.1% hits | AID 2650, 2010 | inhibition, % at 10 µM | Glycogen synthase kinase-3 alpha (Homo sapiens), P49840 | GSK-3 alpha kinase, ADP-Glo luminescence, 60 min;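 active = more than half of replicates show inhibition above 20%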;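 note: GST-tagged GSK-3 alpha with peptide substrate and 25 µM ATP; 0% = DMSO neutral wells and 100% = GW8510 positive control wells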
DYRK1A inh: rat Dyrk1A kinase inhibitors, primary screen, biochemical, single point, plate reader. Dual specificity tyrosine-phosphorylation-regulated kinase 1A (Rattus norvegicus), Q63470. 310,000 compounds, 0.43% hits. AID 504441, 2011. inhibition, % at 12.5 µM. ADP-Glo luminescence, NFATc1 peptide; in the data active = inhibition above about 50%;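 note: plate controls were vehicle with enzyme for no effect and no enzyme for full effect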
An asterisk follows results filed as active. This excerpt belongs to a sample that is enriched for hits.

Screening O=C(Nc1c(C(=O)O)oc2ccc(Br)cc12)c1ccccc1 returned GSK3beta inhib 0, STK33 kinase inh 0, CDK5 p35 inh -1, GSK3 alpha inh 75* and DYRK1A inh 2.
Screening COc1cc(/C=C/C(O)=C/C(=O)/C=C/c2ccc(O)cc2)ccc1O returned STK33 kinase inh 43*, CDK5 p35 inh -2, GSK3 alpha inh -3 and DYRK1A inh -1.
For O=c1c(O)c(-c2ccc(O)c(O)c2)oc2cc(O)cc(O)c12 the results were GSK3beta inhib -45, STK33 kinase inh 38*, CDK5 p35 inh -3, GSK3 alpha inh 57* and DYRK1A inh 4.
`CC(C)NCc1c(O)c(Br)cc2oc3c(c12)CCCC3` gave CDK5 p35 inh -1 and DYRK1A inh 4.
For CCOC(=O)C1CCCN(c2c(NCCc3cccc(C)c3)c(=O)c2=O)C1 (centres undefined) the results were GSK3beta inhib 2, STK33 kinase inh -1, CDK5 p35 inh 1, GSK3 alpha inh -3 and DYRK1A inh -3.
`CC(=O)OC(C)[C@H]1CC[C@H]2[C@@H]3CC[C@H]4C[C@@H](OC(C)=O)CC[C@]4(C)C3=CC[C@]12C` (some centres undefined) gave GSK3beta inhib 1, STK33 kinase inh 0, CDK5 p35 inh 1, GSK3 alpha inh 1 and DYRK1A inh 6.
`CCOc1ccc2nc3cc(N=Nc4ccc(N)nc4N)ccc3c(N)c2c1` gave CDK5 p35 inh 62* and DYRK1A inh 6.
For Cc1nn(C)cc1/C=C/C(=O)c1ccc(O)cc1 the results were GSK3beta inhib -1, STK33 kinase inh 31*, CDK5 p35 inh 2, GSK3 alpha inh 6 and DYRK1A inh 10.
For O=c1c(/C=N/O)c(Nc2ccccc2)nc2ccccn12 the results were GSK3beta inhib 2, STK33 kinase inh 57*, CDK5 p35 inh -1 and GSK3 alpha inh 2.
For CN(C)CC(CCC(CN(C)C)C(=O)c1ccccc1)C(=O)c1ccccc1 (centres undefined) the results were GSK3beta inhib -2, CDK5 p35 inh 2 and DYRK1A inh 7.
Screening CC(=O)Nc1cccc(-c2nn[nH]n2)c1 returned GSK3beta inhib 2, STK33 kinase inh 0, CDK5 p35 inh 0, GSK3 alpha inh 7 and DYRK1A inh 42.
For Cc1ccccc1CSc1nnc(-c2ccncc2)o1 the results were GSK3beta inhib -55*, STK33 kinase inh -1, CDK5 p35 inh 0, GSK3 alpha inh 53* and DYRK1A inh 29.
For COc1ccc(-c2onc3ccc(C(=O)/C=C/N(C)C)cc23)cc1 the results were GSK3beta inhib -4, STK33 kinase inh 31*, CDK5 p35 inh 2, GSK3 alpha inh 0 and DYRK1A inh 26.
Screening Cc1ccc(-c2nn(-c3ccccc3)cc2CO)cc1 returned GSK3beta inhib 1, STK33 kinase inh -1, CDK5 p35 inh 0, GSK3 alpha inh -2 and DYRK1A inh 0.
Screening COc1cc(C(=O)N2CCN(c3ccccc3)CC2)c2ccccc2n1 returned CDK5 p35 inh -1 and DYRK1A inh 5.
Fc1ccc(-c2cnc[nH]2)cc1 was read as GSK3beta inhib 3, STK33 kinase inh 29*, CDK5 p35 inh 1, GSK3 alpha inh 7 and DYRK1A inh 12.
`Cc1c(C(=O)OCC(=O)N2c3ccccc3CC2C)oc2ccccc12` (centres undefined) gave GSK3beta inhib -4, STK33 kinase inh 33*, CDK5 p35 inh 1, GSK3 alpha inh 8 and DYRK1A inh 0.
`CSc1nc(SCC(=O)NCC2CCCO2)c2c3c(sc2n1)CN(C)CC3` (centres undefined) gave GSK3beta inhib -29, STK33 kinase inh 2 and GSK3 alpha inh 57*.
Screening CCCn1c2ccc(/C(C)=N\O)cc2c2cc(/C(C)=N/O)ccc21 returned GSK3beta inhib -2, STK33 kinase inh 44*, CDK5 p35 inh 0, GSK3 alpha inh 1 and DYRK1A inh 3.
`Cn1c2ccccc2c2cc(/C=N/NC(=O)c3cc(O)cc(O)c3)ccc21` gave GSK3beta inhib -1, STK33 kinase inh 0, CDK5 p35 inh -1, GSK3 alpha inh -1 and DYRK1A inh 7.
CC(C)(C)N=Cc1c(O)ccc2oc3c(c12)CCCC3 was read as GSK3beta inhib 3, STK33 kinase inh 0, CDK5 p35 inh -1, GSK3 alpha inh -2 and DYRK1A inh -1.
For COc1ccc(-c2oc3cc(OC(C)=O)cc(OC(C)=O)c3c(=O)c2OC)cc1 the results were CDK5 p35 inh 1.
Screening Cn1nnnc1Sc1ncnc2scc(-c3cccs3)c12 returned STK33 kinase inh 1, CDK5 p35 inh 5, GSK3 alpha inh 5 and DYRK1A inh 59*.
CC1(C)Cc2cccc(C(=O)Nc3ccncc3)c2O1 was read as GSK3beta inhib 1, STK33 kinase inh 10, CDK5 p35 inh 3, GSK3 alpha inh 73* and DYRK1A inh 46.
For O=C(Nc1nc2ccccc2s1)c1ccccc1 the results were GSK3beta inhib 0, STK33 kinase inh 4, CDK5 p35 inh -1, GSK3 alpha inh 1 and DYRK1A inh 24.
`COc1cc2ccccc2cc1C(=O)OCC(=O)c1c(N)n(C)c(=O)n(C)c1=O` gave STK33 kinase inh 2, CDK5 p35 inh 0, GSK3 alpha inh 1 and DYRK1A inh 6.
For COc1ccc([N+](=O)[O-])cc1NC(=O)C1CCCCC1C(=O)O (centres undefined) the results were GSK3beta inhib -2, STK33 kinase inh 0, CDK5 p35 inh -1, GSK3 alpha inh -3 and DYRK1A inh 1.
For Oc1ccc(/C=C/c2ccnc3ccccc23)cc1 the results were GSK3beta inhib -3, STK33 kinase inh 25*, CDK5 p35 inh -2, GSK3 alpha inh -2 and DYRK1A inh -4.
Screening O=c1[nH]c2c(s1)C(c1cccnc1)C1C3CCC(C3)C1S2 (centres undefined) returned GSK3beta inhib -21, STK33 kinase inh -2, CDK5 p35 inh -1, GSK3 alpha inh 49 and DYRK1A inh 2.
`CC(=NN1CC(=O)NC1=O)c1ccc([N+](=O)[O-])o1` gave CDK5 p35 inh 1 and DYRK1A inh 0.
`COc1ccc(CNc2nc3ccccc3s2)cc1OC` gave GSK3beta inhib 4, STK33 kinase inh 89*, CDK5 p35 inh -1, GSK3 alpha inh 2 and DYRK1A inh 6.
`Brc1cccc(CSc2nnc(-c3ccncc3)o2)c1` gave GSK3beta inhib -70*, STK33 kinase inh 2, CDK5 p35 inh 0, GSK3 alpha inh 59* and DYRK1A inh 26.

High-throughput results (PubChem)
